What was measured:
[1] = target: T1, Sodium-dependent dopamine transporter (Homo sapiens, UniProt Q01959); assay: Displacement of [3H]WIN-35428 from Dopamine transporter
In short: (§1)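 Radioligand binding: inhibitory binding constants measured against a known radiolabelled re-uptake inhibitor. Ligands were [3H]citalopram for SERT, [3H]WIN35,428 for DAT and [3H]nisoxetine for NET. Values are means of three experiments; minimum significant ratio < 3.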

[2] = target: T2, Sodium-dependent serotonin transporter (Homo sapiens, UniProt P31645); assay: Displacement of [3H]-citalopram from Serotonin transporter; in short: as §1
[3] = target: T3, Sodium-dependent noradrenaline transporter (Homo sapiens, UniProt P23975); assay: Displacement of [3H]-Nisoxetine from norepinephrine transporter
[4] = target: T1, Sodium-dependent dopamine transporter; assay: In vitro inhibition of DA re-uptake into synaptosome; format: functional, tissue-based, Brain
[5] = target: T3, Sodium-dependent noradrenaline transporter; assay: In vitro inhibition of [3H]NE re-uptake into synaptosome; format: functional, tissue-based, Brain
[6] = target: T3, Sodium-dependent noradrenaline transporter; assay: Compound was tested for its ability to displace […] from norepinephrine transporter
[7] = target: T2, Sodium-dependent serotonin transporter; assay: In vitro ability of compound to inhibit 5-HT re-uptake of radiolabeled [3H]-tritium transmitter into synaptosome; format: tissue-based, Brain
[8] = target: Sodium-dependent serotonin transporter (Mus musculus) (UniProt Q60857); assay: In vivo potentiation of compound towards Serotonin transporter after po administration; format: functional, organism-based
In short: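 Oral dosing, read-out from the 5-HTP test. The value is the minimum effective dose (EDmin) in mg/kg po.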

[9] = target: Sodium-dependent dopamine transporter (Mus musculus) (UniProt Q61327); assay: In vivo potentiation of compound towards Dopamine transporter after po administration was determined in mouse using mouse locomotor activity […]; format: functional, organism-based
In short: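 Given by mouth and assessed in the MLA (locomotor activity) test. Reported as the minimum effective dose (EDmin), mg/kg po.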

[10] = target: Sodium-dependent noradrenaline transporter (Mus musculus) (UniProt O55192); assay: In vivo potentiation of compound towards norepinephrine transporter after po administration was determined in mouse using mouse apomorphine hypothermia; format: functional, organism-based
In short: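 Apomorphine (APO) test after oral administration. The result is expressed as the minimum effective dose (EDmin), mg/kg po.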

Chain of Sodium-dependent serotonin transporter (Mus musculus) (Q60857 whole entry): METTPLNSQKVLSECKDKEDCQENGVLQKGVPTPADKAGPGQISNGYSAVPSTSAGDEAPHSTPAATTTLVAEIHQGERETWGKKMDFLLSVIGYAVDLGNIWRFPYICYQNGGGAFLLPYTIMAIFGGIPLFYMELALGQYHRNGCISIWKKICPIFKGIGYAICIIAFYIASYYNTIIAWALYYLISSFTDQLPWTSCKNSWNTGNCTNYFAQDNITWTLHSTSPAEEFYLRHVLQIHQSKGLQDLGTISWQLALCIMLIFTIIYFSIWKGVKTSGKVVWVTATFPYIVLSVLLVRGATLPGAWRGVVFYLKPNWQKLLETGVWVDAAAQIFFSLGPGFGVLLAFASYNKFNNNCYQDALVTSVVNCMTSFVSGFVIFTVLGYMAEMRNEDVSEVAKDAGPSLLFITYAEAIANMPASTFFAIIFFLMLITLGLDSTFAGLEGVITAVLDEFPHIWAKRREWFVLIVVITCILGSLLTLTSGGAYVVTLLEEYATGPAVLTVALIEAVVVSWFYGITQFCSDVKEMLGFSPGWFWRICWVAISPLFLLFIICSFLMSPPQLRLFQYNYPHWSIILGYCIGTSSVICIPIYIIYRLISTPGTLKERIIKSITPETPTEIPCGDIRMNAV
T3 sequence (P23975 whole entry): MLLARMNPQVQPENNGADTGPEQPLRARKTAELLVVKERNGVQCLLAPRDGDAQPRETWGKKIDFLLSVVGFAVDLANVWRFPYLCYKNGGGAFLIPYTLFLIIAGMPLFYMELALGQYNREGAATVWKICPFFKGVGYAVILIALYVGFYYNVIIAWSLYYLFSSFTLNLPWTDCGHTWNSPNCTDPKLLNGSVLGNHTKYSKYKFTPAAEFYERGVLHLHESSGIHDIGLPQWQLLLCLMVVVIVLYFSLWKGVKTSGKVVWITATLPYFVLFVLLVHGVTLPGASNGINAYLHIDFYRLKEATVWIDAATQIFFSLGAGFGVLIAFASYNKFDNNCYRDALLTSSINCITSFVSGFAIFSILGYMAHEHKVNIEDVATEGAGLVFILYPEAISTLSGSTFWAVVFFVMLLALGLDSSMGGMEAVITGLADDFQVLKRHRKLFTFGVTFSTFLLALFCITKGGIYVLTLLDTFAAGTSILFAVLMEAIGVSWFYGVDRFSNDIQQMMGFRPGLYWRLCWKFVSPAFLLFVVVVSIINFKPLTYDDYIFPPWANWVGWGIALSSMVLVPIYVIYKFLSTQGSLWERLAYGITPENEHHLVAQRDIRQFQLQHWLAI
T1 sequence (Q01959 whole entry): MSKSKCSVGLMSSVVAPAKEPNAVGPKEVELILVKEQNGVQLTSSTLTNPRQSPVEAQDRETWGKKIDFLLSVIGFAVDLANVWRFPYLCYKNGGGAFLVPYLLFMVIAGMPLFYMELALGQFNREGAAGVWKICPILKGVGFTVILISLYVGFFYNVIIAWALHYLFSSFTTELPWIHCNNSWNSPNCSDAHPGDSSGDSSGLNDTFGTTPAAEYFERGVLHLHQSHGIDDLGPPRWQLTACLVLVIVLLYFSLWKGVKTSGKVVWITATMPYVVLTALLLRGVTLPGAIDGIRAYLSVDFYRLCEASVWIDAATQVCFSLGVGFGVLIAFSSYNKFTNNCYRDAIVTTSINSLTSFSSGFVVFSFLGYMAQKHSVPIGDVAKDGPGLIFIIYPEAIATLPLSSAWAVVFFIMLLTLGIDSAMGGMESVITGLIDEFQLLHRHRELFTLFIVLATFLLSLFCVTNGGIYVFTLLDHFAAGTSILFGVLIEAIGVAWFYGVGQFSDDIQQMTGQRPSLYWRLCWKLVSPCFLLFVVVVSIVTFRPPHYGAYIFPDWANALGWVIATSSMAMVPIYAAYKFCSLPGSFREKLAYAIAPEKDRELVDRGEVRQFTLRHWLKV
T2 sequence (P31645 whole entry): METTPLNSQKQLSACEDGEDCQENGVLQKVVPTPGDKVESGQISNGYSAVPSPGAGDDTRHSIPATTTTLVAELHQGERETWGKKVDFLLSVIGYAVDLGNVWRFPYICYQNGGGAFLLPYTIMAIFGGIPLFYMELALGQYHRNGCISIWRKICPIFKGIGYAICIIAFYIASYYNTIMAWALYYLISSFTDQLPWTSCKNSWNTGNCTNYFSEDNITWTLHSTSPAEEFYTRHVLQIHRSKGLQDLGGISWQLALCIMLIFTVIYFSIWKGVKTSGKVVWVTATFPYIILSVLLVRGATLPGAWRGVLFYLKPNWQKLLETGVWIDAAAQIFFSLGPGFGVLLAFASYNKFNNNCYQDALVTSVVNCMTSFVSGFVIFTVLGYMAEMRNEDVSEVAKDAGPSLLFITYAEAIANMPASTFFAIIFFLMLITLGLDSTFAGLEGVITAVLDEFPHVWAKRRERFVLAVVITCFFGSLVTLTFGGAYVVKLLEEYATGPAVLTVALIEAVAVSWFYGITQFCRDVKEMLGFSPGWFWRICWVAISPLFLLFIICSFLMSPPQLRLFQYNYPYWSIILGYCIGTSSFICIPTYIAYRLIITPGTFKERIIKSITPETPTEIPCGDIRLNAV
Chain of Sodium-dependent dopamine transporter (Mus musculus) (Q61327 whole entry): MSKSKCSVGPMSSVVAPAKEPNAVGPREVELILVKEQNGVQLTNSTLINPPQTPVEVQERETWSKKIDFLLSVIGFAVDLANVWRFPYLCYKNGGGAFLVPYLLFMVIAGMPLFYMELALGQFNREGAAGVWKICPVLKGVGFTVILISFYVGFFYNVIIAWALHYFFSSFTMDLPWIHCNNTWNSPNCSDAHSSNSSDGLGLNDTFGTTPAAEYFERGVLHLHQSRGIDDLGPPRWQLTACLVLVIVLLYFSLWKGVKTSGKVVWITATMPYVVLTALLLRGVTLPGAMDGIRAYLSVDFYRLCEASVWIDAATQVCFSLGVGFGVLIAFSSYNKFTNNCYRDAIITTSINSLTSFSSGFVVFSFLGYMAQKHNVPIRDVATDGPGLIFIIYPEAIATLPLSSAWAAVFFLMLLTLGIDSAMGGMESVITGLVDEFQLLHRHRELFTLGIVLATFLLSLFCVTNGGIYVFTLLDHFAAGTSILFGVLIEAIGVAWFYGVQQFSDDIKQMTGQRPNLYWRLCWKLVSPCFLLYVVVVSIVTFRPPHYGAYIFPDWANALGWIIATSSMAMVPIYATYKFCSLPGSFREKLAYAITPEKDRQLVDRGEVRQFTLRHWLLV
Chain of Sodium-dependent noradrenaline transporter (Mus musculus) (O55192 whole entry): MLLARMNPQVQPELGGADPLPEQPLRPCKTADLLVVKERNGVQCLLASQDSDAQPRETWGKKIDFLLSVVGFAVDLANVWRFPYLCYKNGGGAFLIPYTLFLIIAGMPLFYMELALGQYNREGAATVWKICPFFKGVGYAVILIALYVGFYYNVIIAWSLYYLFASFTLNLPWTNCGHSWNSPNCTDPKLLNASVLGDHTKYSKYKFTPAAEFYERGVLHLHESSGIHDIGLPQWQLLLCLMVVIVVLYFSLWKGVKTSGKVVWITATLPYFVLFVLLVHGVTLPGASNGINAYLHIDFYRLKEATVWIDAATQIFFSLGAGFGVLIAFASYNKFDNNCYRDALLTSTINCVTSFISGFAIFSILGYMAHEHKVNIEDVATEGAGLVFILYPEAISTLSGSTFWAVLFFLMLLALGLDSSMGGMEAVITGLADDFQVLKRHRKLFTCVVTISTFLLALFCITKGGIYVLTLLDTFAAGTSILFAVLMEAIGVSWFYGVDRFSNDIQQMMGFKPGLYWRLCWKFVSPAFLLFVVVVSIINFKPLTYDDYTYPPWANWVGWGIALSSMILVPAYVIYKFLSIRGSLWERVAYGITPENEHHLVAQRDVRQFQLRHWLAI

Row | Compound | Ki [1] [nM] | Ki [2] [nM] | Ki [3] [nM] | IC50 [4] [nM] | IC50 [5] [nM] | Ki [6] [nM] | IC50 [7] [nM] | EDmin [8] [mg/kg] | EDmin [9] [mg/kg] | EDmin [10] [mg/kg]
1 | CNC[C@H]1C2CCC(C2)[C@@H]1c1ccc2cc(OC)ccc2c1 (stereo partly specified) | 60 | 12 | 120 |  |  |  |  |  |  | 
2 | CN(C)C[C@H]1C2CCC(C2)[C@@H]1c1ccc2cc(O)ccc2c1 (stereo partly specified) | 6 | 47 | 50 |  |  |  |  |  |  | 
3 | CN(C)C[C@@H]1C2CCC(CC2)[C@@H]1c1ccc(Cl)c(Cl)c1 | 7.2 | 57 |  | 28 | 22 | 44 | 270 |  |  | 
4 | CN(C)C[C@@H]1C2CCC(C2)[C@H]1c1ccc2ccccc2c1 (stereo partly specified) | 38 | 5.8 |  | 93 |  |  | 20 | > 20 |  | 
5 | CN(C)C[C@H]1C2CCC(C2)[C@@H]1c1ccc2cc(F)ccc2c1 (stereo partly specified) | 50 | 2.6 | 385 |  |  |  |  |  |  | 
6 | COc1ccc2cc([C@H]3C4CCC(C4)[C@@H]3CN(C)C)ccc2c1 (stereo partly specified) | 64 | 25 | 68 |  |  |  |  |  |  | 
7 | CN(C)C[C@H]1C2CCC(C2)[C@@H]1c1ccc2ccccc2c1 (stereo partly specified) | 25 | 2.3 |  | 76 |  |  | 9 | 5 | 40 | 25
8 | CN(C)CC1C2CCC(C2)C1c1cccc2ccccc12 (stereo unspecified) | 430 | 52 |  | 1510 |  |  | 93 |  |  | 
9 | CNC[C@H]1C2CCC(C2)[C@@H]1c1ccc2cc(F)ccc2c1 (stereo partly specified) | 72 | 4.4 | 316 |  |  |  |  |  |  | 
10 | CNCC1C2CCC(C2)C1c1ccc2ccccc2c1 (stereo unspecified) | 25 | 4.9 |  | 87 |  |  | 50 | 20 | 25 | 20
11 | CNC[C@H]1C2CCC(C2)[C@@H]1c1ccc2ccccc2c1 (stereo partly specified) | 41 | 3.6 |  | 86 |  |  | 9 |  |  | 
12 | CN(C)C[C@H]1C2CCC(CC2)[C@@H]1c1cccc(Cl)c1 | 64 | 25 |  | 165 |  |  | 303 |  |  | 
13 | CN(C)CC1C2CCC(C2)C1c1ccc2ccccc2c1 (stereo unspecified) | 18 | 2.8 |  | 95 |  |  | 10 |  |  | 

Source: ChEMBL document CHEMBL1136239, “Bicyclo[2.2.1]heptanes as novel triple re-uptake inhibitors for the treatment of depression” (Bioorg Med Chem Lett, 2003)
